A selection: hits, their analogues and other compounds. The true share with any hit is near 2.3%.
TRPC6 activator = activators of mouse TRPC6 channel. HEK293-TRPC6 membrane potential dye fluorescence; stronger effect = higher value. Q61143. B-score at 10 µM. hit rate 0.13% among 310,000;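 active means B-score of the integrated fluorescence ratio above library mean plus 3 SD, and starting fluorescence ratio within library mean plus 5 SD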;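 further: higher score means more depolarization so channel activation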
TRPC6 inhibitor = blocks the mouse TRPC6 cation channel; B-score at 10 µM; HEK293-TRPC6, membrane potential dye, ACh-evoked depolarization; stronger effect = lower value; hit rate 1.1% among 310,000; AID 2553;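 active means B-score under library mean minus 3 SD, initial fluorescence not abnormally high, positive integrated signal ratio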;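 further: B-score derived from integrated fluorescence ratio over the kinetic read; more negative B-score means stronger inhibition of depolarization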
TRPC4 act = activators of mouse TRPC4 channel; hit rate 0.49% among 310,000; B-score at 10 µM; Q9QUQ5; HEK293 TRPC4beta/mu-opioid, Fluo4 calcium fluorescence; stronger effect = higher value;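 active means B-score above 5 SD of library B-scores, and initial fluorescence ratio not above library mean plus 5 SD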;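 further: positive B-score marks a calcium rise read as TRPC4 activation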
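System – HEK293 cells stably co-expressing mouse TRPC4beta and mu-opioid receptor · Signal – Fluo4 calcium-sensitive dye fluorescence, kinetic, 1 Hz baseline · Benchmarks – buffer (low) and maximal DAMGO (high) · Read-out – B score of integrated fluorescence ratio per well · Incubation – dye loading 45 min room temperature, 110 s kinetic read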
TRPC4 PAM = TRPC4 (mouse) allosteric potentiation. Q9QUQ5. HEK293 TRPC4beta/mu-opioid, DAMGO EC20, Fluo-4 Ca2+ flux; stronger effect = higher value. B-score at 10 µM. hit rate 0.42% among 310,000. AID 2227;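 active means B-score of calcium response area above 5 SD of library B-scores, with initial fluorescence ratio within 5 SD of library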
TRPC4 block = TRPC4 (mouse) channel inhibition; HEK293 TRPC4beta/mu-opioid, DAMGO-evoked Fluo4 calcium flux; stronger effect = lower value; B-score at 10 µM; hit rate 0.39% among 300,000; AID 2247;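 active means B-score over 3 SD under the library average, no early fluorescence shift, positive overall ratio signal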
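System: stable TRPC4beta/mu-opioid receptor HEK293 cells; Dosing: single-point compound dosing; Measured by: Fluo4 Ca2+ flux fluorescence; Read-out basis: per-well B score of integrated baseline-normalized Fluo4 ratio.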
TRPC4 sel inh 2 = second selectivity test of TRPC6 inhibitors: effect on mouse TRPC4 | shares compounds with TRPC6 inhibitor | HEK293 TRPC4/MOR, membrane potential dye fluorescence; channel activated by saturating DAMGO dose | inhibition, % at 10 µM | hit rate 42% among 920;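 active means compounds whose fluorescence signal differed from control wells by over 3 SD, either direction, in both duplicate plates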
TRPC4 spec = mouse TRPC4 off-target activity of TRPC6 inhibitors; activity change, negative = inhibition, % at 10 µM; hit rate 61% among 920; AID 2777; shares compounds with TRPC6 inhibitor; HEK293 TRPC4/mu-opioid, membrane potential fluorescence;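 active means rise or fall in signal beyond 3 SD of buffer-only wells in both replicate plates, either sign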;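 further: integrated kinetic ratio of fluorescence range over baseline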
HEK293 MPD ctr 2-1 = second check of TRPC6 inhibitor effects in parental HEK293 cells; shares compounds with TRPC6 inhibitor; parental HEK293 membrane potential dye fluorescence; maximal acetylcholine challenge after compound addition; signal change vs control, % at 10 µM; hit rate 31% among 920;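 active means membrane potential signal moving either way by over 3 SD of the maximum-effect control, in both duplicate plates, meaning non-specific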
HEK293 MPD ctr-1 = parental HEK293 nonspecific activity of TRPC6 inhibitors | shares compounds with TRPC6 inhibitor | membrane potential signal change, % at 10 µM | hit rate 60% among 920 | parental HEK293 membrane potential dye fluorescence | AID 2780;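 active means membrane potential signal shifting up or down by more than 3 SD of buffer-only wells, on both duplicate plates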
HEK293 MPD ctr-2 = parental HEK293 nonspecific activity of TRPC6 modulators; shares compounds with TRPC6 inhibitor; membrane potential dye fluorescence; membrane potential signal change, % at 10 µM; hit rate 51% among 2,400;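 active means membrane potential signal moves up or down beyond 5 SD from buffer-only wells, on both duplicate plates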
HEK293 MPD ctr 2-2 = parental HEK293 nonspecific activity of TRPC6 modulators, second screen; membrane potential dye fluorescence; after compound, maximal acetylcholine stimulation; hit rate 14% among 2,400; inhibition, % at 10 µM; AID 488926; shares compounds with TRPC6 inhibitor;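 active means membrane potential signal drops by more than 5 SD from the mean control signal, in both duplicate plates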
TRPC4/MOR mod = selectivity of TRPC6 modulators against mouse TRPC4. HEK293 TRPC4/mu-opioid, membrane potential fluorescence. percent change from control (negative = decrease, positive = increase), % at 10 µM. shares compounds with TRPC6 inhibitor. hit rate 69% among 2,400;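 active means membrane potential signal moved up or down beyond 5 SD of buffer control wells, in both duplicate plates, actives on both sides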
TRPC4 ctr inh 2 = mouse TRPC4 off-target activity of TRPC6 modulators, second screen; shares compounds with TRPC6 inhibitor; HEK293 TRPC4/mu-opioid, membrane potential dye fluorescence; stimulated with maximal-effect DAMGO; inhibition, % at 10 µM; hit rate 55% among 2,400;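 active means drop in membrane potential signal beyond 5 SD of the control wells in both duplicate plates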;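 further: TRPC4 counter screen for TRPC6 hits run under conditions tuned for TRPC6 not TRPC4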
TRPC6 inh conf = confirmation of mouse TRPC6 inhibitors; shares compounds with TRPC6 inhibitor; HEK293-TRPC6, membrane potential dye, ACh-evoked depolarization; inhibition, % at 10 µM; hit rate 43% among 3,300;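 active means fluorescence ratio falls more than 5 SD below the full-stimulation control mean, in both duplicate runs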;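 further: integrated fluorescence ratio of peak minus minimum over baseline after agonist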
TRPC6 act confirm = confirmation of mouse TRPC6 activators; shares compounds with TRPC6 inhibitor; HEK293-TRPC6 membrane potential dye fluorescence, FDSS; activation, % at 10 µM; hit rate 11% among 2,800; AID 488961;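 active means ratio signal rise beyond 5 SD above unstimulated control wells' mean, seen in both duplicate runs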
Numbers stand for hits.

For N=c1c(C(=O)NCc2ccco2)cc2c(=O)n3ccccc3nc2n1Cc1ccccc1 the results were TRPC6 activator inactive, TRPC6 inhibitor -7.09, TRPC4 act inactive, TRPC4 PAM inactive, TRPC4 block inactive, HEK293 MPD ctr-2 inactive, HEK293 MPD ctr 2-2 inactive, TRPC4/MOR mod -39.5%, TRPC4 ctr inh 2 45.5%, TRPC6 inh conf inactive and TRPC6 act confirm inactive.
For O=C(Cn1nnc(-c2ccccc2F)n1)Nc1ccc(S(=O)(=O)NC2CCCC2)cc1 the results were TRPC6 activator inactive, TRPC6 inhibitor inactive, TRPC4 act inactive, TRPC4 PAM inactive and TRPC4 block inactive.
`Cc1ccc(CNC(=O)C2CCCN2S(=O)(=O)c2ccc(Cl)cc2)cc1` (stereo unspecified) gave TRPC6 activator inactive, TRPC6 inhibitor -5.4, TRPC4 act inactive, TRPC4 PAM inactive, TRPC4 block inactive, HEK293 MPD ctr-2 inactive, HEK293 MPD ctr 2-2 inactive, TRPC4/MOR mod inactive, TRPC4 ctr inh 2 inactive, TRPC6 inh conf inactive and TRPC6 act confirm inactive.
`COc1ccc2c(COC(=O)CCS(=O)(=O)c3ccc(C)cc3)cc(=O)oc2c1` gave TRPC6 activator inactive, TRPC6 inhibitor -5.3, TRPC4 act inactive, TRPC4 PAM inactive, TRPC4 block inactive, HEK293 MPD ctr-2 inactive, HEK293 MPD ctr 2-2 inactive, TRPC4/MOR mod inactive, TRPC4 ctr inh 2 inactive, TRPC6 inh conf inactive and TRPC6 act confirm inactive.
COc1cc(Br)cc2cc(C(=O)OC3CCN(C)CC3)c(=O)oc12 was read as TRPC6 activator inactive, TRPC6 inhibitor -12, TRPC4 act inactive, TRPC4 PAM inactive, TRPC4 block inactive, TRPC4 sel inh 2 72%, TRPC4 spec -25%, HEK293 MPD ctr 2-1 inactive, HEK293 MPD ctr-1 -472%, TRPC6 inh conf inactive and TRPC6 act confirm inactive.
O=C(CSc1c2c(nc3ccc(Cl)cc13)CCCC2)NCCCN1CCOCC1 was read as TRPC6 activator inactive, TRPC6 inhibitor -11.2, TRPC4 act inactive, TRPC4 PAM inactive, TRPC4 block inactive, TRPC4 sel inh 2 inactive, TRPC4 spec inactive, HEK293 MPD ctr 2-1 33.5%, HEK293 MPD ctr-1 inactive, TRPC6 inh conf inactive and TRPC6 act confirm inactive.
`N=c1c2ccccc2nc2n1CCCCCCCCCCC2` gave TRPC6 activator inactive, TRPC6 inhibitor -7.61, TRPC4 act inactive, TRPC4 PAM inactive, TRPC4 block inactive, TRPC4 sel inh 2 50.0%, TRPC4 spec 17.1%, HEK293 MPD ctr 2-1 253.5%, HEK293 MPD ctr-1 18.3% and TRPC6 inh conf inactive.
For Cc1ccc(Nc2nc(N/N=C/c3c[nH]c4ccccc34)nc(N3CCOCC3)n2)cc1 the results were TRPC6 activator inactive, TRPC6 inhibitor inactive, TRPC4 act inactive, TRPC4 PAM inactive and TRPC4 block inactive.
COc1ccc(C(=O)CN2C(=O)NC3(CCCCCC3)C2=O)cc1 was read as TRPC6 activator inactive, TRPC6 inhibitor inactive, TRPC4 act inactive, TRPC4 PAM inactive and TRPC4 block inactive.
For COC(=O)c1ccccc1NC(=S)N(Cc1ccc2c(c1)OCO2)Cc1cc2ccc(C)cc2[nH]c1=O the results were TRPC6 activator inactive, TRPC6 inhibitor inactive, TRPC4 act inactive, TRPC4 PAM inactive and TRPC4 block inactive.
Screening CC1=NOC(=O)/C1=C/c1ccc(N(C)C)cc1 returned TRPC6 activator inactive, TRPC6 inhibitor inactive, TRPC4 act inactive, TRPC4 PAM inactive and TRPC4 block inactive.
COCCNC(=O)C1=NOC(Cn2cc(C#N)c(=O)n(C)c2=O)C1 (stereo unspecified) was read as TRPC6 activator inactive, TRPC6 inhibitor inactive, TRPC4 act inactive, TRPC4 PAM inactive and TRPC4 block inactive.
For O=C(NCCCCc1ccccc1)C1CC(c2ccccc2C(F)(F)F)=NO1 (stereo unspecified) the results were TRPC6 activator inactive, TRPC6 inhibitor inactive, TRPC4 act inactive, TRPC4 PAM inactive and TRPC4 block inactive.
Screening CCCCOc1ccc(Br)cc1/C(C)=N/NC1=NCCN1 returned TRPC6 activator inactive, TRPC6 inhibitor -7.29, TRPC4 act inactive, TRPC4 PAM inactive, TRPC4 block inactive, TRPC4 sel inh 2 27.0%, TRPC4 spec 14.8%, HEK293 MPD ctr 2-1 233.0%, HEK293 MPD ctr-1 8.4%, TRPC6 inh conf inactive and TRPC6 act confirm inactive.
Screening CCOC(=O)c1cc2c(=O)n3ccccc3nc2n(Cc2ccco2)c1=NC(=O)c1ccccc1OCC returned TRPC6 activator inactive, TRPC6 inhibitor inactive, TRPC4 act inactive, TRPC4 PAM inactive and TRPC4 block inactive.
`CC(=O)Nc1ccc(S(=O)(=O)NCC2CCC(C(=O)N3CCCCC3)CC2)cc1` (stereo unspecified) gave TRPC6 activator inactive, TRPC6 inhibitor inactive, TRPC4 act inactive, TRPC4 PAM inactive and TRPC4 block inactive.
Cc1cc(N2CCCC2)nc2ccc(NC(=S)NCCCN3CCC(C)CC3)cc12 was read as TRPC6 activator inactive, TRPC6 inhibitor -7.2, TRPC4 act inactive, TRPC4 PAM inactive, TRPC4 block inactive, TRPC4 sel inh 2 76%, TRPC4 spec -14%, HEK293 MPD ctr 2-1 18%, HEK293 MPD ctr-1 -192%, TRPC6 inh conf inactive and TRPC6 act confirm inactive.
COc1cccc(/C=C/C(=O)OCC(=O)NC(=O)NC2CCCCC2)c1 was read as TRPC6 activator inactive, TRPC6 inhibitor inactive, TRPC4 act inactive, TRPC4 PAM inactive and TRPC4 block inactive.
Screening CCCN(CCC)CCCOC(=O)c1ccc(Cl)cc1Cl returned TRPC6 activator inactive, TRPC6 inhibitor inactive, TRPC4 act inactive, TRPC4 PAM inactive and TRPC4 block inactive.

Source: PubChem (Johns Hopkins Ion Channel Center)
